For assay [1], the target named is Ribosomal protein S6 kinase alpha-1 (Homo sapiens, UniProt Q15418). As to the kind of experiment: Inhibition of C-terminal RPS6KA1 kinase domain (unknown origin) assessed as remaining activity at 10 uM by ATP-competition binding assay relative to control.
In assay [2] the target is Calcium/calmodulin-dependent protein kinase type 1D (Homo sapiens, UniProt Q8IU85). Description: Inhibition of CAMK1d in human HeLa cells lysate pre incubated for 15 mins followed by ATP acyl phosphate probe addition and measured after 10 mins by LC-MS/MS analysis. The assay is classed as subcellular. Put shortly:
(§1)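 KiNativ-type profiling in HeLa lysate (5 mg/mL total protein). Lysate preincubated 15 min with inhibitor at 50, 10, 2, 0.8 or 0 μM, then ATP or ADP acylphosphate probe added (5 μM final) for 10 min. Reaction stopped with urea and analysed by targeted MS, using up to four fragment ions per kinase peptide-probe conjugate. % inhibition calculated against untreated lysate. Duplicate reactions.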

Assay [3] is described as follows: Inhibition of HGK/MINK/TNIK in human HeLa cells lysate pre incubated for 15 mins followed by ATP acyl phosphate probe addition and measured after 10 mins by LC-MS/MS analysis. It counts as subcellular.
The target in assay [4] is Dual specificity mitogen-activated protein kinase kinase 6 (Homo sapiens, UniProt P52564). As to the kind of experiment: Inhibition of MAP2K6 in human HeLa cells lysate pre incubated for 15 mins followed by ATP acyl phosphate probe addition and measured after 10 mins by LC-MS/MS analysis. The assay is classed as subcellular.
The target of a further assay is p38 delta/gamma (Homo sapiens, UniProt O15264+P53778). Description: Inhibition of P38delta/gamma in human HeLa cells lysate pre incubated for 15 mins followed by ATP acyl phosphate probe addition and measured after 10 mins by LC-MS/MS analysis. It counts as subcellular.
Assay [5] concerns the target Ribosomal protein S6 kinase alpha-3 (Homo sapiens, UniProt P51812). As to the kind of experiment: Inhibition of RSK2 in human HeLa cells lysate pre incubated for 15 mins followed by ATP acyl phosphate probe addition and measured after 10 mins by LC-MS/MS analysis. It counts as subcellular.
Assay [6] addresses Mitogen-activated protein kinase kinase kinase 1 (Homo sapiens, UniProt Q13233). As to the kind of experiment: Inhibition of MAP3K1 in human HeLa cells lysate pre incubated for 15 mins followed by ADP acyl phosphate probe addition and measured after 10 mins by LC-MS/MS analysis. It counts as subcellular.
The target in assay [7] is T1, Phosphatidylinositol 5-phosphate 4-kinase type-2 alpha (Homo sapiens, UniProt P48426).
T1 sequence (P48426 whole entry): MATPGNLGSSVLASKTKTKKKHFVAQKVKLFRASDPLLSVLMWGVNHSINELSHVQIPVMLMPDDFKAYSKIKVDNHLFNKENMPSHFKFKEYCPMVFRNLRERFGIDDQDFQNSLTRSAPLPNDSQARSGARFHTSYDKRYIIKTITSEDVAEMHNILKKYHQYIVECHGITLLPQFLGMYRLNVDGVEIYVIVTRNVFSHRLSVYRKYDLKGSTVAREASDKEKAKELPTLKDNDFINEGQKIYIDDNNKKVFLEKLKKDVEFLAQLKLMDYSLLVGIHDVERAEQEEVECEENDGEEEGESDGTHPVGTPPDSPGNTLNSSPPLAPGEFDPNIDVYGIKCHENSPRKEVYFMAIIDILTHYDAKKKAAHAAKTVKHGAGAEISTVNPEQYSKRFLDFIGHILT
As to the kind of experiment: Inhibition of PIP5K2A LIP1 site in human HeLa cells lysate pre incubated for 15 mins followed by ADP acyl phosphate probe addition and measured after 10 mins by LC-MS/MS analysis. The assay is classed as subcellular.

The target in assay [8] is Ribosomal protein S6 kinase alpha-5 (Homo sapiens, UniProt O75582). Description: Inhibition of MSK1 domain 1 in human HeLa cells lysate at 2 uM pre incubated for 15 mins followed by ADP acyl phosphate probe addition and measured after 10 mins by LC-MS/MS analysis relative to control. The settings on record: time 25.0 min. It counts as subcellular.
Assay [9] in a line: Inhibition of MAP3K2/MAP3K3 in human HeLa cells lysate at 2 uM pre incubated for 15 mins followed by ADP acyl phosphate probe addition and measured after 10 mins by LC-MS/MS analysis relative to control. The settings on record: 25 min, condition cancer.
Assay [10] is described as follows: Inhibition of PRKX/PRKY in human HeLa cells lysate at 2 uM pre incubated for 15 mins followed by ADP acyl phosphate probe addition and measured after 10 mins by LC-MS/MS analysis relative to control. The settings on record: 25 min, condition cancer.
Assay [11] deals with Calcium/calmodulin-dependent protein kinase type II subunit delta (Homo sapiens, UniProt Q13557). Description: Inhibition of CAMK2d in human HeLa cells lysate at 50 uM pre incubated for 15 mins followed by ATP acyl phosphate probe addition and measured after 10 mins by LC-MS/MS analysis relative to control. It counts as subcellular. The conditions noted are these: time 25.0 min. An outline of the steps: as §1

In assay [12] the target is RAC-alpha serine/threonine-protein kinase (Homo sapiens, UniProt P31749). Description: Inhibition of AKT1 in human HeLa cells lysate at 2 uM pre incubated for 15 mins followed by ATP acyl phosphate probe addition and measured after 10 mins by LC-MS/MS analysis relative to control. The assay is classed as subcellular. The settings on record: time 25.0 min. An outline of the steps:
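HeLa cell lysates (5 mg/mL total protein) were preincubated with inhibitor at 0, 0.8, 2, 10 or 50 μM for 15 min. ATP or ADP acylphosphate probe was then added (5 μM final) for 10 min, and reactions were stopped with urea. Up to four fragment ions per kinase probe-peptide were quantified by targeted MS. % inhibition was taken relative to untreated lysate. Run in duplicate.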

In assay [13] the target is Cyclin-dependent kinase 8/19 (Homo sapiens, UniProt P49336+Q9BWU1). Description: Inhibition of CDK8/CDK11 in human HeLa cells lysate at 2 uM pre incubated for 15 mins followed by ATP acyl phosphate probe addition and measured after 10 mins by LC-MS/MS analysis relative to control. The assay is classed as subcellular. The conditions noted are these: time 25.0 min. Put shortly:
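KiNativ profiling in HeLa lysate (5 mg/mL total protein). Lysate incubated 15 min with inhibitor at 50, 10, 2, 0.8 or 0 μM. ATP or ADP acylphosphate probe then added (5 μM final) and reacted 10 min. Reaction stopped with urea and analysed by targeted MS, using up to four fragment ions per kinase peptide-probe conjugate. % inhibition taken against untreated lysate. Run in duplicate.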

Assay [14] concerns the target Serine/threonine-protein kinase greatwall (Homo sapiens) (UniProt Q96GX5). Description: Inhibition of MASTL in human HeLa cells lysate at 2 uM pre incubated for 15 mins followed by ATP acyl phosphate probe addition and measured after 10 mins by LC-MS/MS analysis relative to control. It counts as subcellular. The settings on record: time 25.0 min.
Assay [15] has as its target Tyrosine-protein kinase JAK1 (Homo sapiens, UniProt P23458). Description: Inhibition of JAK1 domain 2 in human HeLa cells lysate at 2 uM pre incubated for 15 mins followed by ATP acyl phosphate probe addition and measured after 10 mins by LC-MS/MS analysis relative to control. The assay is classed as subcellular. The settings on record: time 25.0 min.
The target in assay [16] is Mitogen-activated protein kinase 7 (Mus musculus) (UniProt Q9WVS8). As to the kind of experiment: Inhibition of BMK1 in mouse MEF cells transfected with PML2D S403D/T409D mutant assessed as increase in p21 protein expression at 5 uM incubated for 16 hrs by Western blot analysis. The assay is classed as cell-based. An outline of the steps:
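Pml−/− MEFs infected with Ad-EV, Ad-PML or Ad-PML2D. Three days later treated ±5 μM inhibitor for 16 h. p21 western blot quantified by densitometry and normalized to GAPDH, relative to untreated Ad-EV-infected Pml−/− cells set as 1. n = 3, ±SEM.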
Background: In western blotting, separated proteins are transferred to a membrane and probed.

The source made the active and inactive calls. No cut-off for these calls is given here.

Cyclin-dependent kinase 8/19, sequence (P49336 whole entry, looked up, the tested form may be a part): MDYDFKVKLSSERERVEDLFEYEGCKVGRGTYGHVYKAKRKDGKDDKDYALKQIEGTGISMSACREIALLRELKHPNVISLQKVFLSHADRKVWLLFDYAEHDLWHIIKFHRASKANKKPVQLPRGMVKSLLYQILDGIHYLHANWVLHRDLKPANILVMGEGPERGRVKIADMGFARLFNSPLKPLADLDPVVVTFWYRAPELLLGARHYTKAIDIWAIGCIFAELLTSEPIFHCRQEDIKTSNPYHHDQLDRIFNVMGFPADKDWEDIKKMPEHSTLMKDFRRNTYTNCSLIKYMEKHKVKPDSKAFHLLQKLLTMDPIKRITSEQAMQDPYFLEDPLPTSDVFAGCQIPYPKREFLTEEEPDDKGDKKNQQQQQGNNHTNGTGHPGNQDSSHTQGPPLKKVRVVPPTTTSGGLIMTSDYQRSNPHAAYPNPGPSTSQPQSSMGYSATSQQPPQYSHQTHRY
Cyclin-dependent kinase 8/19, sequence (Q9BWU1 whole entry, looked up, the tested form may be a part): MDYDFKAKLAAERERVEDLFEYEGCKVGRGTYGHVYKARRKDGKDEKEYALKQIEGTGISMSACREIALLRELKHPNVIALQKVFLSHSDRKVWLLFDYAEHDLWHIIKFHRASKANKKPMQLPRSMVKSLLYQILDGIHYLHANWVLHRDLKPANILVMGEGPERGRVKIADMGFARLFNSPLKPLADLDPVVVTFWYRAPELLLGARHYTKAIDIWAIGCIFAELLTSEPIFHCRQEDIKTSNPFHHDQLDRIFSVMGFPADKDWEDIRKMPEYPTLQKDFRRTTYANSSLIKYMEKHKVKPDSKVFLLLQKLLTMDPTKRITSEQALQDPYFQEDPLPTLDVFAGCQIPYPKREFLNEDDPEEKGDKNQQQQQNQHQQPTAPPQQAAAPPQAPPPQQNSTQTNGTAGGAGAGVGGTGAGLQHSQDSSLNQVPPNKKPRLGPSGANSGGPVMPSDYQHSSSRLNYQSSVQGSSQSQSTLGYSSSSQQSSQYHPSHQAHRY
Tyrosine-protein kinase JAK1, sequence (P23458 whole entry, the tested form may be a part): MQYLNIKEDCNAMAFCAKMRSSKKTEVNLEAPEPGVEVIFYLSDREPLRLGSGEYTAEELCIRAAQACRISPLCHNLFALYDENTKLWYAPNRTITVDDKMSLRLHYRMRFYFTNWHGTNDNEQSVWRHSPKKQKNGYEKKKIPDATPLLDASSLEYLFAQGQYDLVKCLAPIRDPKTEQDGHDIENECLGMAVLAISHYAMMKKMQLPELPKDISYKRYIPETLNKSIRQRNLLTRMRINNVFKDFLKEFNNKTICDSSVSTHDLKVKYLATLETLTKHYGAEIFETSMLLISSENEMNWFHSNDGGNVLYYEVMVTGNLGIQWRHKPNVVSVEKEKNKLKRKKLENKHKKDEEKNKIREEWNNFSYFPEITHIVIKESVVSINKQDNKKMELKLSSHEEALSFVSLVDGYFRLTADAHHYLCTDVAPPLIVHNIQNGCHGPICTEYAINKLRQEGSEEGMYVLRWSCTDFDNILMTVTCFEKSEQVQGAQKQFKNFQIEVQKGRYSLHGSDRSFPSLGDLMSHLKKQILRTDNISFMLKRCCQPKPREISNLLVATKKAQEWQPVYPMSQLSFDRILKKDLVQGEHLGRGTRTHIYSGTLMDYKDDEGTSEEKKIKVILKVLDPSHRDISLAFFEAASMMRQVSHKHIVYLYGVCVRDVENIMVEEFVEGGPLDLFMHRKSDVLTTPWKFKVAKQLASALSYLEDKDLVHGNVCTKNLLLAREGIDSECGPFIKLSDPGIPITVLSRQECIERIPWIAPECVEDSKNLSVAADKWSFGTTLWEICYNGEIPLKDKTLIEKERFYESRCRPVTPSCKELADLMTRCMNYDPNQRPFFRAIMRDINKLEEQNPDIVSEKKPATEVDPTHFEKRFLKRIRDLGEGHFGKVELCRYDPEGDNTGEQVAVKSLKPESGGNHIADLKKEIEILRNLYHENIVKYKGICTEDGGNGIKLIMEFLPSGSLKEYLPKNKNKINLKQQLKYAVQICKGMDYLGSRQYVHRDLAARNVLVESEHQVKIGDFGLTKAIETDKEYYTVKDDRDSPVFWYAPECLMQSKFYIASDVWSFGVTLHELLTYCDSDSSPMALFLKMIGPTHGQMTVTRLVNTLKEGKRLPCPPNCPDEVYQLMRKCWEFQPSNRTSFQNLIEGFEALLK
Ribosomal protein S6 kinase alpha-5, sequence (O75582 whole entry, looked up, the tested form may be a part): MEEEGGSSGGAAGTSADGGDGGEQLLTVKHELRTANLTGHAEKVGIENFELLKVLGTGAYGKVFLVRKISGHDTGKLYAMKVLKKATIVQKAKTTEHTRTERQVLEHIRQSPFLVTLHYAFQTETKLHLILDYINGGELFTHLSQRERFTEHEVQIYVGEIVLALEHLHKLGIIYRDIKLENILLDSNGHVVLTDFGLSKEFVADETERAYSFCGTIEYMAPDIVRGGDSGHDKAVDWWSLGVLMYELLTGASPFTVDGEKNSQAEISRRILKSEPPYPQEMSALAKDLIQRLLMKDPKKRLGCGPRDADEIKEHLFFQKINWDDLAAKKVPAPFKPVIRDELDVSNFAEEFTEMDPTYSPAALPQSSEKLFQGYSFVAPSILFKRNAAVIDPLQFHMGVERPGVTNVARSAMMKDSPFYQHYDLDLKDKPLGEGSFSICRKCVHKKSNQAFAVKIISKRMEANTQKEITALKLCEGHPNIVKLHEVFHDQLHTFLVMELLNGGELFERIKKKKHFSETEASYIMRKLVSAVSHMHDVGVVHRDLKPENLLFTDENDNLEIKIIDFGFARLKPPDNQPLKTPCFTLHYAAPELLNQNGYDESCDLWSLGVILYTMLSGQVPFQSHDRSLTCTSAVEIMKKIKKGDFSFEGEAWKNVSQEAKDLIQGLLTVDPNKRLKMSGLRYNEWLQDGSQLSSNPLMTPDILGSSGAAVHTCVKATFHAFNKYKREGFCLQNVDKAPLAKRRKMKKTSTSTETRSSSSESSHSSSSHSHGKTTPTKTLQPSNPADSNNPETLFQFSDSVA
RAC-alpha serine/threonine-protein kinase, sequence (P31749 whole entry, the tested form may be a part): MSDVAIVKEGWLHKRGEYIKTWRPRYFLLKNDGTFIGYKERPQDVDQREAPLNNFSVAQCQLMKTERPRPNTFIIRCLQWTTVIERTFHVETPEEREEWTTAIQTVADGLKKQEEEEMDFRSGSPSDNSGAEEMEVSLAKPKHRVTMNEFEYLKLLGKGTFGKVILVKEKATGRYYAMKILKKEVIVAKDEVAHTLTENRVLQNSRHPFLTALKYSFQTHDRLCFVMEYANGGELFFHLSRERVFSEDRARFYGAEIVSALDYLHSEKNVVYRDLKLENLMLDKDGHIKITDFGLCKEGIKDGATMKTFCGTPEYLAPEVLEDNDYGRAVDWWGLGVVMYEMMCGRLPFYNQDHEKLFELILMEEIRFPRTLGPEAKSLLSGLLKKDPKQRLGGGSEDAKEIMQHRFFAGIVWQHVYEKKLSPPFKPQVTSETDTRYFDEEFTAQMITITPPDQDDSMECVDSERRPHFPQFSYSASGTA
Serine/threonine-protein kinase greatwall (Homo sapiens), sequence (Q96GX5 whole entry, the tested form may be a part): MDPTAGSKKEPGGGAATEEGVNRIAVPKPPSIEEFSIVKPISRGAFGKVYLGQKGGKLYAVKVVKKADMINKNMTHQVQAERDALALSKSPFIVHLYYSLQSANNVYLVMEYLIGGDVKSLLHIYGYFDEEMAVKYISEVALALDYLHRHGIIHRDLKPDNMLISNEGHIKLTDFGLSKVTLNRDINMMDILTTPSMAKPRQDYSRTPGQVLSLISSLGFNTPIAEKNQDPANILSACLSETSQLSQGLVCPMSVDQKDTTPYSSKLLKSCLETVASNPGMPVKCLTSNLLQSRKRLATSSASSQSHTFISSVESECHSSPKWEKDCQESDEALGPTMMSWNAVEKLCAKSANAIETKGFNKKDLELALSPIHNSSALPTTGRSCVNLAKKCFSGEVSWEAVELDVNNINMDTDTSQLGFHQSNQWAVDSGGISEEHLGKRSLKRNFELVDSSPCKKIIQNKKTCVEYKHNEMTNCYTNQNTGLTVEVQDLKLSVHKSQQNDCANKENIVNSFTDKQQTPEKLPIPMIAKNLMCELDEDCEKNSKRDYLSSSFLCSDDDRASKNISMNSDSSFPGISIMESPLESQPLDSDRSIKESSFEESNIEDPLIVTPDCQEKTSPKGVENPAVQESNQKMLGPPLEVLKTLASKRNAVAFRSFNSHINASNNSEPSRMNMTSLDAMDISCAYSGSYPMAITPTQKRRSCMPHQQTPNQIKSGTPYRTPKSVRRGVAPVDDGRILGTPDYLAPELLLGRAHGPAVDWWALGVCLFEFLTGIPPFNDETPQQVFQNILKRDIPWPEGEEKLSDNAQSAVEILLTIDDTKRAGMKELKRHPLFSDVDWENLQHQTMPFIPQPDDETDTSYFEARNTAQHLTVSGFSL
Dual specificity mitogen-activated protein kinase kinase 6, sequence (P52564 whole entry): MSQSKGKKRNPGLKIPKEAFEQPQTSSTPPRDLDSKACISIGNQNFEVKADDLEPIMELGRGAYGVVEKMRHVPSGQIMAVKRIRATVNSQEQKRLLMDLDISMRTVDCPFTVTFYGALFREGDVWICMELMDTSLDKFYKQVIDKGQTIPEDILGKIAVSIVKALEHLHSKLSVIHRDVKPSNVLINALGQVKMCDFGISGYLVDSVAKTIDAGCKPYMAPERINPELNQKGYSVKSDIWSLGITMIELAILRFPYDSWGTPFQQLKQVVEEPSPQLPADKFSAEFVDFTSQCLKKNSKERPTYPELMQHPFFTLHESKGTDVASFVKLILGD
Calcium/calmodulin-dependent protein kinase type 1D, sequence (Q8IU85 whole entry, the tested form may be a part): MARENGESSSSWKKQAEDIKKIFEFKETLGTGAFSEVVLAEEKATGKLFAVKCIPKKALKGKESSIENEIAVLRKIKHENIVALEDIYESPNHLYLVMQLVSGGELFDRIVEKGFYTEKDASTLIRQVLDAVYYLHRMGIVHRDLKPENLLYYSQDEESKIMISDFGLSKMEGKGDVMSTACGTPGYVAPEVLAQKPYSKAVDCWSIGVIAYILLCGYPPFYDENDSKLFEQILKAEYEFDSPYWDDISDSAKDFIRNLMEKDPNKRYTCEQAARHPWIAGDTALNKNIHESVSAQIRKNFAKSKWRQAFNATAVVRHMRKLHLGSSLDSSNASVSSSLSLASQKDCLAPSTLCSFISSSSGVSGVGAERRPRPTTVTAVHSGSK

As a reminder, the IC50 is the concentration needed to halve the response being measured. As usually defined, the inhibition is the change of the read-out against control, counted positive when it falls. As to `CCOc1cc(N2CCC(O)CC2)ccc1Nc1ncc2c(n1)N(C)c1ccccc1C(=O)N2C`, the Activity in [1] came out at 28%. Further, the IC50 (in assay [2]; in [3]; in assay [4]; against p38 delta/gamma; in assay [5]; in assay [6]) was greater than 50 µM throughout. The IC50 in assay [7] was greater than 50 µM. Further, the inhibition was 21.5% in assay [8]; 40.8% in assay [11]; -6.9% in assay [12]; -7.5% in assay [13]; 8.1% in [14]; 9.7% in [15]. Further, the inhibition at 2 µM was 4.6% in [9] and 25.5% in assay [10]. Further, the inhibition result in assay [16] was “inactive”.

Source of the values: ChEMBL document CHEMBL5661979, “Pharmacological inhibition of BMK1 suppresses tumor growth through promyelocytic leukemia protein” (Cancer Cell, 2010).
